Test results: ChEMBL document CHEMBL4364345, “Synthesis and evaluation of 1,3,4-oxadiazole derivatives for development as broad-spectrum antibiotics” (Bioorg Med Chem, 2019)

Experiments:
Enterococcus faecium [1] = assay: Antimicrobial activity against Enterococcus faecium AUS0004 at 10 ug/disk incubated for 20 +/- 4 hrs by agar disk diffusion method; assay type: functional; conditions: read-out: DIZ
Escherichia coli [2] = assay: Antimicrobial activity against Escherichia coli ATCC 25922 at 50 ug/disk incubated for 20 +/- 4 hrs by agar disk diffusion method; assay type: functional; conditions: read-out: DIZ
Procedure, shortened: (§1)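 Agar disk diffusion on Mueller-Hinton agar swab-seeded from a 0.5 McFarland inoculum (about 10^8 CFU/ml). Cellulose discs got 50 μg compound (10 μl of 5 g/L in DMSO); a 10 μL DMSO disc was the control. Incubated aerobically at 35 ± 2 °C for 20 ± 4 h, then growth-inhibition diameters measured.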

Bacteroides fragilis = assay: Antimicrobial activity against Bacteroides fragilis ATCC 25285 at 50 ug/disk incubated for 20 +/- 4 hrs by agar disk diffusion method; assay type: functional; conditions: read-out: DIZ
Procedure, shortened: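 Anaerobic disk diffusion: MH agar + 5% horse blood seeded from a 0.5 McFarland swab, with discs of 50 μg compound (10 μl of 5 g/L DMSO solution) and a DMSO control disc. Kept at 35 ± 2 °C under anaerobic conditions for 20 ± 4 h; inhibition diameters recorded.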

Acinetobacter baumannii = assay: Antimicrobial activity against Acinetobacter baumannii clinical isolate at 50 ug/disk incubated for 20 +/- 4 hrs by agar disk diffusion method; assay type: functional; conditions: read-out: DIZ; procedure, shortened: as §1
Bacillus subtilis = assay: Antimicrobial activity against Bacillus subtilis clinical isolate at 50 ug/disk incubated for 20 +/- 4 hrs by agar disk diffusion method; assay type: functional; conditions: read-out: DIZ; procedure, shortened: as §1
Enterobacter cloacae = assay: Antimicrobial activity against Enterobacter cloacae clinical isolate at 50 ug/disk incubated for 20 +/- 4 hrs by agar disk diffusion method; assay type: functional; conditions: read-out: DIZ; procedure, shortened: as §1
Staphylococcus aureus = assay: Antimicrobial activity against Staphylococcus aureus ATCC 29213 at 50 ug/disk incubated for 20 +/- 4 hrs by agar disk diffusion method; assay type: functional; conditions: read-out: DIZ; procedure, shortened: as §1
Streptococcus pyogenes = assay: Antimicrobial activity against Streptococcus pyogenes clinical isolate at 50 ug/disk incubated for 20 +/- 4 hrs by agar disk diffusion method; assay type: functional; conditions: read-out: DIZ
Procedure, shortened: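 Plates of MH + 5% horse blood were swabbed with a 0.5 McFarland inoculum and received discs with 50 μg compound (from 5 g/L in DMSO) plus a 10 μL DMSO control disc. Incubation at 35 ± 2 °C aerobically with 5% CO2 for 20 ± 4 h, then zone diameters measured.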

Enterococcus faecium [3] = assay: Antimicrobial activity against Enterococcus faecium HM1070 at 50 ug/disk incubated for 20 +/- 4 hrs by agar disk diffusion method; assay type: functional; conditions: read-out: DIZ; procedure, shortened: as §1
Pseudomonas aeruginosa = assay: Antimicrobial activity against Pseudomonas aeruginosa clinical isolate at 50 ug/disk incubated for 20 +/- 4 hrs by agar disk diffusion method; assay type: functional; conditions: read-out: DIZ; procedure, shortened: as §1
Enterococcus faecalis [4] = assay: Antimicrobial activity against Enterococcus faecalis ATCC 29212 at 50 ug/disk incubated for 20 +/- 4 hrs by agar disk diffusion method; assay type: functional; conditions: read-out: DIZ; procedure, shortened: as §1
Clostridium perfringens = assay: Antimicrobial activity against Clostridium perfringens clinical isolate at 50 ug/disk incubated for 20 +/- 4 hrs by agar disk diffusion method; assay type: functional; conditions: read-out: DIZ
Procedure, shortened: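 Agar disk diffusion on MH agar with 5% horse blood (MHF), surface-seeded by swab from a 0.5 McFarland inoculum (about 10^8 CFU/ml). Cellulose discs received 10 μl of a 5 g/L DMSO solution (50 μg). A DMSO-only disc served as control. Anaerobic incubation at 35 ± 2 °C for 20 ± 4 h; growth-inhibition diameter measured in mm.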

Klebsiella pneumoniae = assay: Antimicrobial activity against Klebsiella pneumoniae clinical isolate at 50 ug/disk incubated for 20 +/- 4 hrs by agar disk diffusion method; assay type: functional; conditions: read-out: DIZ; procedure, shortened: as §1
Kocuria rhizophila = assay: Antimicrobial activity against Kocuria rhizophila clinical isolate at 50 ug/disk incubated for 20 +/- 4 hrs by agar disk diffusion method; assay type: functional; conditions: read-out: DIZ; procedure, shortened: as §1
Escherichia coli [5] = assay: Antimicrobial activity against Escherichia coli clinical isolate at 50 ug/disk incubated for 20 +/- 4 hrs by agar disk diffusion method; assay type: functional; conditions: read-out: DIZ; procedure, shortened: as §1
Enterococcus faecium [6] = assay: Antimicrobial activity against Enterococcus faecium AUS0004 at 50 ug/disk incubated for 20 +/- 4 hrs by agar disk diffusion method; assay type: functional; conditions: read-out: DIZ; procedure, shortened: as §1
Listeria monocytogenes [7] = assay: Antimicrobial activity against Listeria monocytogenes clinical isolate at 50 ug/disk incubated for 20 +/- 4 hrs by agar disk diffusion method; assay type: functional; conditions: read-out: DIZ
Procedure, shortened: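 Disk diffusion on MH agar with 5% horse blood, seeded by swab from a 0.5 McFarland suspension. Discs held 50 μg compound from a 5 g/L DMSO solution, with a DMSO-only control disc. Aerobic incubation at 35 ± 2 °C for 20 ± 4 h; inhibition zone diameter read.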

Listeria monocytogenes [8] = assay: Antimicrobial activity against Listeria monocytogenes clinical isolate at 5 ug/disk incubated for 20 +/- 4 hrs by agar disk diffusion method; assay type: functional; conditions: read-out: DIZ
Enterococcus faecalis [9] = assay: Antimicrobial activity against Enterococcus faecalis ATCC 29212 at 30 ug/disk incubated for 20 +/- 4 hrs by agar disk diffusion method; assay type: functional, organism-based
Enterococcus faecium [10] = assay: Antimicrobial activity against Enterococcus faecium AUS0004 at 30 ug/disk incubated for 20 +/- 4 hrs by agar disk diffusion method; assay type: functional, organism-based
Enterococcus faecium [11] = assay: Antimicrobial activity against Enterococcus faecium AUS0004 at 2 ug/disk incubated for 20 +/- 4 hrs by agar disk diffusion method; assay type: functional; conditions: read-out: DIZ
Enterococcus faecalis [12] = assay: Antimicrobial activity against Enterococcus faecalis ATCC 29212 at 300 ug/disk incubated for 20 +/- 4 hrs by agar disk diffusion method; assay type: functional; conditions: read-out: DIZ
Enterococcus faecium [13] = assay: Antimicrobial activity against Enterococcus faecium AUS0004 at 300 ug/disk incubated for 20 +/- 4 hrs by agar disk diffusion method; assay type: functional; conditions: read-out: DIZ
Listeria monocytogenes [14] = assay: Antimicrobial activity against Listeria monocytogenes clinical isolate at 30 ug/disk incubated for 20 +/- 4 hrs by agar disk diffusion method; assay type: functional; conditions: read-out: DIZ
Listeria monocytogenes [15] = assay: Antimicrobial activity against Listeria monocytogenes clinical isolate at 200 ug/disk incubated for 20 +/- 4 hrs by agar disk diffusion method; assay type: functional; conditions: read-out: DIZ
Enterococcus faecium [16] = assay: Antimicrobial activity against Enterococcus faecium AUS0004 at 5 ug/disk incubated for 20 +/- 4 hrs by agar disk diffusion method; assay type: functional; conditions: read-out: DIZ
Enterococcus faecalis [17] = assay: Antimicrobial activity against Enterococcus faecalis ATCC 29212 at 5 ug/disk incubated for 20 +/- 4 hrs by agar disk diffusion method; assay type: functional; conditions: read-out: DIZ
Enterococcus faecalis [18] = assay: Antimicrobial activity against Enterococcus faecalis ATCC 29212 at 15 ug/disk incubated for 20 +/- 4 hrs by agar disk diffusion method; assay type: functional; conditions: read-out: DIZ
Enterococcus faecium [19] = assay: Antimicrobial activity against Enterococcus faecium AUS0004 at 15 ug/disk incubated for 20 +/- 4 hrs by agar disk diffusion method; assay type: functional; conditions: read-out: DIZ

Compound: C[C@@H](O)[C@H]1C(=O)N2C(C(=O)O)=C(SCCNC=N)C[C@H]12 [IMIPENEM ANHYDROUS]
- zone of inhibition at 10 µg/disc (Enterococcus faecium [1]): 6 mm

Compound: O=C(Nc1nnc(-c2ccc(C(F)(F)F)cc2)o1)c1ccc(Cl)cc1
- zone of inhibition at 50 µg/disc (Escherichia coli [2]): 6 mm
- zone of inhibition at 50 µg/disc (Bacteroides fragilis): 9 mm
- zone of inhibition at 50 µg/disc (Acinetobacter baumannii): 6 mm
- zone of inhibition at 50 µg/disc (Bacillus subtilis): 13 mm
- zone of inhibition at 50 µg/disc (Enterobacter cloacae): 6 mm
- zone of inhibition at 50 µg/disc (Staphylococcus aureus): 9 mm
- zone of inhibition at 50 µg/disc (Streptococcus pyogenes): 6 mm
- zone of inhibition at 50 µg/disc (Enterococcus faecium [3]): 11 mm
- zone of inhibition at 50 µg/disc (Pseudomonas aeruginosa): 6 mm
- zone of inhibition at 50 µg/disc (Enterococcus faecalis [4]): 10 mm
- zone of inhibition at 50 µg/disc (Clostridium perfringens): 6 mm
- zone of inhibition at 50 µg/disc (Klebsiella pneumoniae): 6 mm
- zone of inhibition at 50 µg/disc (Kocuria rhizophila): 14 mm
- zone of inhibition at 50 µg/disc (Escherichia coli [5]): 6 mm
- zone of inhibition at 50 µg/disc (Enterococcus faecium [6]): 9 mm
- zone of inhibition at 50 µg/disc (Listeria monocytogenes [7]): 16 mm

Compound: CC1COc2c(N3CCN(C)CC3)c(F)cc3c(=O)c(C(=O)O)cn1c23 (centres undefined) [OFLOXACIN]
- zone of inhibition at 5 µg/disc (Listeria monocytogenes [8]): 21 mm

Compound: GENTAMICIN
- inhibition zone (IZ) (Enterococcus faecalis [9]): 14 mm
- inhibition zone (IZ) (Enterococcus faecium [10]): 17 mm

Compound: CC1(C)S[C@@H]2[C@H](NC(=O)[C@H](N)c3ccccc3)C(=O)N2[C@H]1C(=O)O [AMPICILLIN]
- zone of inhibition at 2 µg/disc (Enterococcus faecium [11]): 6 mm

Compound: CN[C@@H]1[C@H](O[C@H]2[C@H](O[C@H]3[C@H](O)[C@@H](O)[C@H](N=C(N)N)[C@@H](O)[C@@H]3N=C(N)N)O[C@@H](C)[C@]2(O)C=O)O[C@@H](CO)[C@H](O)[C@H]1O [STREPTOMYCIN]
- zone of inhibition at 300 µg/disc (Enterococcus faecalis [12]): 16 mm
- zone of inhibition at 300 µg/disc (Enterococcus faecium [13]): 22 mm

Compound: CO[C@@]1(NC(=O)[C@H](C(=O)O)c2ccc(O)cc2)C(=O)N2C(C(=O)O)=C(CSc3nnnn3C)CO[C@@H]21
- zone of inhibition at 30 µg/disc (Listeria monocytogenes [14]): 15 mm

Compound: C[C@@H]1O[C@@H]1P(=O)(O)O [FOSFOMYCIN]
- zone of inhibition at 200 µg/disc (Listeria monocytogenes [15]): 6 mm

Compound: CO[C@H]1/C=C/O[C@@]2(C)Oc3c(C)c(O)c4c(O)c(c(/C=N/N5CCN(C)CC5)c(O)c4c3C2=O)NC(=O)/C(C)=C\C=C\[C@H](C)[C@H](O)[C@@H](C)[C@@H](O)[C@@H](C)[C@H](OC(C)=O)[C@@H]1C [RIFAMPIN]
- zone of inhibition at 5 µg/disc (Enterococcus faecium [16]): 9 mm
- zone of inhibition at 5 µg/disc (Enterococcus faecalis [17]): 21 mm

Compound: CC[C@H]1OC(=O)[C@H](C)[C@@H](O[C@H]2C[C@@](C)(OC)[C@@H](O)[C@H](C)O2)[C@H](C)[C@@H](O[C@@H]2O[C@H](C)C[C@H](N(C)C)[C@H]2O)[C@](C)(O)C[C@@H](C)C(=O)[C@H](C)[C@@H](O)[C@]1(C)O [ERYTHROMYCIN]
- zone of inhibition at 15 µg/disc (Enterococcus faecalis [18]): 20 mm
- zone of inhibition at 15 µg/disc (Enterococcus faecium [19]): 6 mm
